This is an account of results in ChEMBL document CHEMBL4725226, “Discovery of a new potent inhibitor of mushroom tyrosinase (Agaricus bisporus) containing 4-(4-hydroxyphenyl)piperazin-1-yl moiety” (Bioorg Med Chem, 2020).

One series has as its target Mushroom tyrosinase (Agaricus bisporus, UniProt O42713+Q00024+C7FF04+C7FF05). Description: Inhibition of diphenolase activity of mushroom tyrosinase using L-Dopa as substrate preincubated with substrate for 10 mins followed by enzyme addition and measured after 5 mins. The procedure, abridged: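 Diphenolase assay: sample (5–300 µM) with 1.25 mM L-DOPA in 0.05 M sodium acetate pH 6.8, preincubated 10 min at 25 °C; mushroom tyrosinase (333 U/mL stock) added last. Linear A475 rise followed up to 5 min; % inhibition, IC50 interpolated from dose-response curves; three replicates. Kojic acid standard at 8–35 µM.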

Series [1] in a line: Antioxidant activity assessed as ABTS radical scavenging activity incubated in dark for 1 min. Type of series: functional. The essentials: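 ABTS radical cation generated from 7 mM ABTS plus 2.45 mM potassium persulfate (final), held dark at room temperature 24 h, then diluted to A734 0.700 ± 0.02. Sample added, kept dark at room temperature 1 min; drop in A734 read against a Trolox standard curve.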

The next series concerns HeLa. The experiment in a line: Cytotoxicity against human HeLa cells assessed as cell viability at 4 to 10 uM measured after 48 hrs by MTT assay. As to conditions: dose 4-10 µM. The format is cell-based. The procedure, abridged:
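HeLa grown in DMEM with 10% FBS, 2 mM L-glutamine, penicillin/streptomycin, 37 °C, 5% CO2; seeded at 3 × 10^4/mL. Exposed 48 h to compound (4–100 µM in DMSO, DMSO-only control), then MTT (0.5 mg/mL final) 3 h at 37 °C, lysed in DMSO, OD 560 nm; mean ± SD of triplicates.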

Series [2] addresses T1, Mushroom tyrosinase (Agaricus bisporus) (UniProt O42713+Q00024+C7FF04+C7FF05). Description: Potency index, ratio of kojic acid IC50 to test compound IC50 for diphenolase activity of mushroom tyrosinase using L-Dopa as substrate preincubated with substrate for 10 mins followed by enzyme addition and measured after 5 mins.
The target in series [3] is T1, Mushroom tyrosinase (Agaricus bisporus). The experiment in a line: Noncompetitive inhibition of diphenolase activity of mushroom tyrosinase assessed as decrease in Vmax with constant Km at 2 to 8 uM using 0.6 to 5 mM L-dopa as substrate by Lineweaver-Burk double reciprocal plot analysis. To be noted: dose microM 2-8.

Activity calls are given as the source filed them. The rule behind the calls is not given here.

Take `O=C(CCN1CCC(Cc2ccc(F)cc2)CC1)N1CCN(c2ccccc2)CC1`: on Mushroom tyrosinase, the IC50 (commonly the concentration that inhibits the measured activity by half) stood at 23.36 µM.

As to `O=C(CCN1CCC(Cc2ccc(F)cc2)CC1)N1CCN(c2ccc(O)cc2)CC1`, at Mushroom tyrosinase, the IC50 worked out at 6.06 µM.

As to `O=C(CN1CCC(Cc2ccccc2)CC1)N1CCN(c2ccc(O)cc2)CC1`, in series [1], the EC50 (commonly the concentration giving half of the maximal effect) turned out to be 18.1 µM. In addition, the Activity result in the series on HeLa is “Non-Toxic”. At Mushroom tyrosinase, this molecule displayed an IC50 of 3.8 µM. Moreover, the Ratio IC50 in series [2] was found to be 5. In addition, in series [3], the inhibition result was “Active”.

For `O=C(CN1CCC(Cc2ccc(F)cc2)CC1)N1CCN(c2ccc(O)cc2)CC1`, the IC50 at Mushroom tyrosinase turned out to be 4.49 µM.

In turn, `O=C(CN1CCC(Cc2ccccc2)CC1)N1CCN(c2ccccc2)CC1` had an IC50 on Mushroom tyrosinase of 80.86 µM.

`O=C(CCN1CCC(Cc2ccccc2)CC1)N1CCN(c2ccccc2)CC1` gave an IC50 on Mushroom tyrosinase of 57.5 µM.

Take `Cc1c(C)c2c(c(C)c1O)CCC(C)(C(=O)O)O2` (stereo not drawn) [TROLOX]: the EC50 in series [1] is 13 µM.

Consider `O=C(CCN1CCC(Cc2ccccc2)CC1)N1CCN(c2ccc(O)cc2)CC1`, for which the IC50 against Mushroom tyrosinase came to 4.03 µM.

The molecule `O=C(CN1CCC(Cc2ccc(F)cc2)CC1)N1CCN(c2ccccc2)CC1` came in with an IC50 at Mushroom tyrosinase of 9.6 µM.
